{
  "source": "ChEMBL document CHEMBL1629485",
  "about": "“Lead identification of conformationally restricted β-lactam type combretastatin analogues: synthesis, antiproliferative activity and tubulin targeting effects” (Eur J Med Chem, 2010)",
  "key": {"[1]": {"system": "MDA-MB-231", "assay": "Cell cycle arrest in estrogen receptor deficient human MDA-MB-231 cells assessed as accumulation at S phase at 100 nM after 24 hrs using propidium iodide staining by flow cytometry relative to control", "format": "functional", "in_short": "(§1)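 MDA-MB-231 cells in DMEM with 10% FBS and 2 mM L-glutamine, seeded at 18 × 10⁴ cells/mL. Exposed to test agent at the stated final concentration, or to 1% (v/v) ethanol vehicle, for 24, 48 or 72 h. Harvested by scraping and centrifugation, then RNase A treatment and propidium iodide DNA staining for at least 30 min at 37 °C. 10,000 cells per sample read at 488 nm by flow cytometry; mean ± SD of three experiments.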"}, "[2]": {"system": "MDA-MB-231", "assay": "Cell cycle arrest in estrogen receptor deficient human MDA-MB-231 cells assessed as accumulation at sub-G1 phase at 10 nM after 48 hrs using propidium iodide staining by flow cytometry relative to control", "format": "functional", "in_short": "as §1"}, "[3]": {"system": "MDA-MB-231", "assay": "Cell cycle arrest in estrogen receptor deficient human MDA-MB-231 cells assessed as accumulation at sub-G1 phase at 1 uM after 24 hrs using propidium iodide staining by flow cytometry relative to control", "format": "functional", "in_short": "as §1"}, "[4]": {"system": "MDA-MB-231", "assay": "Cell cycle arrest in estrogen receptor deficient human MDA-MB-231 cells assessed as appearance of polyploidy at 10 nM after 72 hrs using propidium iodide staining by flow cytometry relative to control", "format": "functional", "in_short": "as §1"}, "[5]": {"system": "MCF7", "assay": "Antiproliferative activity against human MCF7 cells expressing estrogen receptor after 72 hrs by MTT assay", "format": "functional, cell-based", "details": "MCF7, 72 h"}, "[6]": {"system": "MDA-MB-231", "assay": "Cytotoxicity against estrogen receptor deficient human MDA-MB-231 cells assessed as LDH release at 10 uM", "format": "functional", "in_short": "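After compound treatment, LDH was measured with a commercial LDH kit. Result is % cell lysis at 10 μM compound.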"}, "[7]": {"system": "MDA-MB-231", "assay": "Cell cycle arrest in estrogen receptor deficient human MDA-MB-231 cells assessed as appearance of polyploidy at 10 uM after 72 hrs using propidium iodide staining by flow cytometry relative to control", "format": "functional", "in_short": "(§2)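 MDA-MB-231 cells seeded at 18 × 10⁴ cells/mL and exposed to 1% (v/v) ethanol vehicle or compound at final concentrations (10 nM, 100 nM, 10 µM at all times; 1 µM also at 24 and 72 h). Cells harvested after 24, 48 or 72 h and treated with RNase A and propidium iodide for at least 30 min at 37 °C. 10,000 cells read at 488 nm by flow cytometry. Percent cells per phase reported, including polyploid; mean ± SD of three experiments.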"}, "[8]": {"system": "MDA-MB-231", "assay": "Cell cycle arrest in estrogen receptor deficient human MDA-MB-231 cells assessed as accumulation at G2/M phase at 10 nM after 48 hrs using propidium iodide staining by flow cytometry relative to control", "format": "functional", "in_short": "as §1"}, "[9]": {"system": "MDA-MB-231", "assay": "Cell cycle arrest in estrogen receptor deficient human MDA-MB-231 cells assessed as accumulation at G1 phase at 100 nM after 72 hrs using propidium iodide staining by flow cytometry relative to control", "format": "functional", "in_short": "as §1"}, "[10]": {"system": "MDA-MB-231", "assay": "Cell cycle arrest in estrogen receptor deficient human MDA-MB-231 cells assessed as accumulation at G1 phase at 10 uM after 72 hrs using propidium iodide staining by flow cytometry relative to control", "format": "functional", "in_short": "as §1"}, "[11]": {"system": "MDA-MB-231", "assay": "Cell cycle arrest in estrogen receptor deficient human MDA-MB-231 cells assessed as accumulation at G1 phase at 1 uM after 72 hrs using propidium iodide staining by flow cytometry relative to control", "format": "functional", "in_short": "as §1"}, "[12]": {"system": "MDA-MB-231", "assay": "Cell cycle arrest in estrogen receptor deficient human MDA-MB-231 cells assessed as accumulation at G1 phase at 10 nM after 48 hrs using propidium iodide staining by flow cytometry relative to control", "format": "functional", "in_short": "as §1"}, "[13]": {"system": "MDA-MB-231", "assay": "Cell cycle arrest in estrogen receptor deficient human MDA-MB-231 cells assessed as appearance of polyploidy at 100 nM after 48 hrs using propidium iodide staining by flow cytometry relative to control", "format": "functional", "in_short": "as §2"}, "[14]": {"system": "MDA-MB-231", "assay": "Cell cycle arrest in estrogen receptor deficient human MDA-MB-231 cells assessed as accumulation at sub-G1 phase at 10 nM after 72 hrs using propidium iodide staining by flow cytometry relative to control", "format": "functional", "in_short": "as §1"}, "[15]": {"system": "MDA-MB-231", "assay": "Cell cycle arrest in estrogen receptor deficient human MDA-MB-231 cells assessed as accumulation at G1 phase at 10 uM after 48 hrs using propidium iodide staining by flow cytometry relative to control", "format": "functional", "in_short": "as §1"}, "[16]": {"system": "MDA-MB-231", "assay": "Cell cycle arrest in estrogen receptor deficient human MDA-MB-231 cells assessed as accumulation at sub-G1 phase at 100 nM after 48 hrs using propidium iodide staining by flow cytometry relative to control", "format": "functional", "in_short": "as §1"}, "[17]": {"system": "MDA-MB-231", "assay": "Cell cycle arrest in estrogen receptor deficient human MDA-MB-231 cells assessed as accumulation at S phase at 10 nM after 24 hrs using propidium iodide staining by flow cytometry relative to control", "format": "functional", "in_short": "as §1"}, "[18]": {"system": "MDA-MB-231", "assay": "Cell cycle arrest in estrogen receptor deficient human MDA-MB-231 cells assessed as appearance of polyploidy at 1 uM after 72 hrs using propidium iodide staining by flow cytometry relative to control", "format": "functional", "in_short": "as §1"}, "[19]": {"system": "MDA-MB-231", "assay": "Cell cycle arrest in estrogen receptor deficient human MDA-MB-231 cells assessed as accumulation at G2/M phase at 10 uM after 48 hrs using propidium iodide staining by flow cytometry relative to control", "format": "functional", "in_short": "as §1"}, "[20]": {"system": "MDA-MB-231", "assay": "Cell cycle arrest in estrogen receptor deficient human MDA-MB-231 cells assessed as accumulation at G2/M phase at 1 uM after 72 hrs using propidium iodide staining by flow cytometry relative to control", "format": "functional", "in_short": "as §1"}, "[21]": {"system": "MDA-MB-231", "assay": "Cell cycle arrest in estrogen receptor deficient human MDA-MB-231 cells assessed as accumulation at G2/M phase at 10 uM after 24 hrs using propidium iodide staining by flow cytometry relative to control", "format": "functional", "in_short": "as §1"}, "[22]": {"system": "MDA-MB-231", "assay": "Cell cycle arrest in estrogen receptor deficient human MDA-MB-231 cells assessed as accumulation at G2/M phase at 100 nM after 72 hrs using propidium iodide staining by flow cytometry relative to control", "format": "functional", "in_short": "as §1"}, "[23]": {"system": "MDA-MB-231", "assay": "Cell cycle arrest in estrogen receptor deficient human MDA-MB-231 cells assessed as appearance of polyploidy at 10 nM after 24 hrs using propidium iodide staining by flow cytometry relative to control", "format": "functional", "in_short": "as §1"}, "[24]": {"system": "MDA-MB-231", "assay": "Cell cycle arrest in estrogen receptor deficient human MDA-MB-231 cells assessed as accumulation at sub-G1 phase at 100 nM after 72 hrs using propidium iodide staining by flow cytometry relative to control", "format": "functional", "in_short": "as §1"}, "[25]": {"system": "MDA-MB-231", "assay": "Cell cycle arrest in estrogen receptor deficient human MDA-MB-231 cells assessed as accumulation at sub-G1 phase at 10 uM after 72 hrs using propidium iodide staining by flow cytometry relative to control", "format": "functional", "in_short": "as §1"}, "[26]": {"system": "MDA-MB-231", "assay": "Cell cycle arrest in estrogen receptor deficient human MDA-MB-231 cells assessed as accumulation at G2/M phase at 1 uM after 24 hrs using propidium iodide staining by flow cytometry relative to control", "format": "functional", "in_short": "as §1"}, "[27]": {"system": "MDA-MB-231", "assay": "Cell cycle arrest in estrogen receptor deficient human MDA-MB-231 cells assessed as accumulation at S phase at 10 nM after 72 hrs using propidium iodide staining by flow cytometry relative to control", "format": "functional", "in_short": "as §1"}, "[28]": {"system": "MDA-MB-231", "assay": "Cell cycle arrest in estrogen receptor deficient human MDA-MB-231 cells assessed as accumulation at S phase at 100 nM after 48 hrs using propidium iodide staining by flow cytometry relative to control", "format": "functional", "in_short": "as §1"}, "[29]": {"system": "MDA-MB-231", "assay": "Cell cycle arrest in estrogen receptor deficient human MDA-MB-231 cells assessed as accumulation at G2/M phase at 10 uM after 72 hrs using propidium iodide staining by flow cytometry relative to control", "format": "functional", "in_short": "as §1"}, "[30]": {"system": "MDA-MB-231", "assay": "Cell cycle arrest in estrogen receptor deficient human MDA-MB-231 cells assessed as accumulation at G2/M phase at 100 nM after 24 hrs using propidium iodide staining by flow cytometry relative to control", "format": "functional", "in_short": "as §1"}},
  "data": [
    {"smiles": "COc1ccc(C2CC(=O)N2c2cc(OC)c(OC)c(OC)c2)cc1O", "note": "(stereo not given)", "values": [
      {"measurement": "Activity", "setting": "[1]", "value": 6.05, "unit": "%"},
      {"measurement": "Activity", "setting": "[2]", "value": 11.57, "unit": "%"},
      {"measurement": "Activity", "setting": "[3]", "value": 7.08, "unit": "%"},
      {"measurement": "Activity", "setting": "[4]", "value": 3.55, "unit": "%"},
      {"measurement": "IC50", "setting": "[5]", "value": 17, "unit": "nM"},
      {"measurement": "Activity", "setting": "[6]", "value": 16, "unit": "%"},
      {"measurement": "Activity", "setting": "[7]", "value": 3.38, "unit": "%"},
      {"measurement": "Activity", "setting": "[8]", "value": 23.71, "unit": "%"},
      {"measurement": "Activity", "setting": "[9]", "value": 13.9, "unit": "%"},
      {"measurement": "Activity", "setting": "[10]", "value": 17.14, "unit": "%"},
      {"measurement": "Activity", "setting": "[11]", "value": 14.29, "unit": "%"},
      {"measurement": "Activity", "setting": "[12]", "value": 45.25, "unit": "%"},
      {"measurement": "Activity", "setting": "[13]", "value": 4.61, "unit": "%"},
      {"measurement": "Activity", "setting": "[14]", "value": 15.25, "unit": "%"},
      {"measurement": "Activity", "setting": "[15]", "value": 14.44, "unit": "%"},
      {"measurement": "Activity", "setting": "[16]", "value": 37.5, "unit": "%"},
      {"measurement": "Activity", "setting": "[17]", "value": 12.55, "unit": "%"},
      {"measurement": "Activity", "setting": "[18]", "value": 5.97, "unit": "%"},
      {"measurement": "Activity", "setting": "[19]", "value": 27.25, "unit": "%"},
      {"measurement": "Activity", "setting": "[20]", "value": 21.24, "unit": "%"},
      {"measurement": "Activity", "setting": "[21]", "value": 55.36, "unit": "%"},
      {"measurement": "Activity", "setting": "[22]", "value": 12.62, "unit": "%"},
      {"measurement": "Activity", "setting": "[23]", "value": 2.84, "unit": "%"},
      {"measurement": "Activity", "setting": "[24]", "value": 63.1, "unit": "%"},
      {"measurement": "Activity", "setting": "[25]", "value": 46.49, "unit": "%"},
      {"measurement": "Activity", "setting": "[26]", "value": 63.16, "unit": "%"},
      {"measurement": "Activity", "setting": "[27]", "value": 9.08, "unit": "%"},
      {"measurement": "Activity", "setting": "[28]", "value": 8.9, "unit": "%"},
      {"measurement": "Activity", "setting": "[29]", "value": 21.81, "unit": "%"},
      {"measurement": "Activity", "setting": "[30]", "value": 59.43, "unit": "%"}
    ]}
  ]
}
